Test results from ChEMBL document CHEMBL1155909, “Discovery and stereoselective synthesis of the novel isochroman neurokinin-1 receptor antagonist 'CJ-17,493'” (Bioorg Med Chem, 2008).
Values belong to the molecule of their own block, whether it stands above or below them.

Key:
[1] = molecular target: T1, Cytochrome P450 2D6 (Homo sapiens, UniProt P10635); experiment: Binding affinity to human CYP2D6 using bufuralol as substrate; format: ADME
[2] = molecular target: CYP2D6 (Homo sapiens, UniProt P10635); experiment: (§1) Inhibition of human CYP2D6 at 5 uM; format: ADME
[3] = system: Liver microsomes; experiment: Metabolic stability in human liver microsome assessed as ratio of half life between CYP2D6-deficient microsome and CYP2D6-deficient microsome with addition of exogenous CYP2D6; format: ADME
Procedure, shortened: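 Half-lives were measured in CYP2D6-deficient human liver microsomes with and without added exogenous CYP2D6. The value is the ratio of the half-life without CYP2D6 to the half-life with it.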

[4] = system: Mustela putorius furo; experiment: Antiemetic activity against cisplatin-induced emesis in sc dosed ferrets; format: functional, organism-based; settings: for ED90: Mustela putorius, sc, read-out: ED90
Procedure, shortened: (§2)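 Ferrets were given the test compound sc 30 min before cisplatin (10 mg/kg, ip). Retching and vomiting/gagging episodes were counted against vehicle control. Groups were n = 4–5, data are mean ± SEM, and Student's t-test was used. Results are given as ED90 (mg/kg, sc) or as % inhibition at the stated dose.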

[5] = system: Gerbillinae; experiment: Inhibition of [Sar9, Met(O2)11]SP-induced foot tapping in gerbil at 1 mg/kg, sc relative to CP-122721
[6] = molecular target: T1, Cytochrome P450 2D6; experiment: as §1; format: ADME; settings: 5 µM
[7] = system: Gerbillinae; experiment: Inhibition of [Sar9, Met(O2)11]SP-induced foot tapping in gerbil at 0.1 mg/kg, sc relative to CP-122721
[8] = molecular target: Substance-P receptor (Homo sapiens, UniProt P25103); experiment: Displacement of [3H]SP from NK1 receptor in human IM9 cells
Substance-P receptor, sequence (P25103 whole entry): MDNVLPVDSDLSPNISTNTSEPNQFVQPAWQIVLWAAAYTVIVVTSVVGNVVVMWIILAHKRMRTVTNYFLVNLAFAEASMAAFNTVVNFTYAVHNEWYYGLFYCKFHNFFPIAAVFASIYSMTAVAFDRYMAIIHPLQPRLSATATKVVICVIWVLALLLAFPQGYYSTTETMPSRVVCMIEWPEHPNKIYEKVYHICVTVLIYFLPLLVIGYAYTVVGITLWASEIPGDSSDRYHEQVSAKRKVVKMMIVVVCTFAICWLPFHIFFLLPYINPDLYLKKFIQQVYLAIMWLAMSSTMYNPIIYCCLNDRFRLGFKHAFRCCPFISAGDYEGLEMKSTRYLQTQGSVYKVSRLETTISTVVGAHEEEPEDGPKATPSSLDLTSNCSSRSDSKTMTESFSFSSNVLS

[9] = system: Mustela putorius furo; experiment: Antiemetic activity against cisplatin-induced emesis in ferrets at 0.1 mg/kg, sc; format: functional; settings: route subcutaneous; procedure, shortened: as §2
[10] = system: Mustela putorius furo; experiment: Antiemetic activity against cisplatin-induced emesis in ferrets at 0.3 mg/kg, sc; format: functional; settings: route subcutaneous; procedure, shortened: as §2
[11] = Oral bioavailability in dog at 5 mg/kg; format: ADME, organism-based, Canis lupus familiaris; settings: in vivo
Procedure, shortened: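 Dogs were dosed orally at 5 mg/kg as a water solution. Oral bioavailability was determined.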

[12] = Half life in rat at 0.3 mg/kg, iv; format: ADME, organism-based; set-up: dose 0.3 mg/kg, route intravenous; settings: in vivo
Procedure, shortened: (§3)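 Rats received 0.3 mg/kg iv. Plasma clearance, steady-state volume of distribution and half-life were derived from plasma levels.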

[13] = Volume of distribution at steady state in rat at 0.3 mg/kg, iv; format: ADME, organism-based; set-up: dose 0.3 mg/kg, route intravenous; settings: in vivo, read-out: Vdss; procedure, shortened: as §3
[14] = Clearance in dog at 1 mg/kg, iv; format: ADME, organism-based, Canis lupus familiaris; set-up: dose 1 mg/kg, route intravenous; settings: in vivo
Procedure, shortened: (§4)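 Dogs received 1 mg/kg iv. Plasma clearance, steady-state volume of distribution and half-life were derived.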

[15] = molecular target: Sodium channel protein type 2 subunit alpha (Rattus norvegicus, UniProt P04775); experiment: Displacement of [3H]batrachotoxinin from rat sodium channel type 2A subunit expressed in CHO-CNa2A cells […]; format: cell-based
Sodium channel protein type 2 subunit alpha, sequence (P04775 whole entry): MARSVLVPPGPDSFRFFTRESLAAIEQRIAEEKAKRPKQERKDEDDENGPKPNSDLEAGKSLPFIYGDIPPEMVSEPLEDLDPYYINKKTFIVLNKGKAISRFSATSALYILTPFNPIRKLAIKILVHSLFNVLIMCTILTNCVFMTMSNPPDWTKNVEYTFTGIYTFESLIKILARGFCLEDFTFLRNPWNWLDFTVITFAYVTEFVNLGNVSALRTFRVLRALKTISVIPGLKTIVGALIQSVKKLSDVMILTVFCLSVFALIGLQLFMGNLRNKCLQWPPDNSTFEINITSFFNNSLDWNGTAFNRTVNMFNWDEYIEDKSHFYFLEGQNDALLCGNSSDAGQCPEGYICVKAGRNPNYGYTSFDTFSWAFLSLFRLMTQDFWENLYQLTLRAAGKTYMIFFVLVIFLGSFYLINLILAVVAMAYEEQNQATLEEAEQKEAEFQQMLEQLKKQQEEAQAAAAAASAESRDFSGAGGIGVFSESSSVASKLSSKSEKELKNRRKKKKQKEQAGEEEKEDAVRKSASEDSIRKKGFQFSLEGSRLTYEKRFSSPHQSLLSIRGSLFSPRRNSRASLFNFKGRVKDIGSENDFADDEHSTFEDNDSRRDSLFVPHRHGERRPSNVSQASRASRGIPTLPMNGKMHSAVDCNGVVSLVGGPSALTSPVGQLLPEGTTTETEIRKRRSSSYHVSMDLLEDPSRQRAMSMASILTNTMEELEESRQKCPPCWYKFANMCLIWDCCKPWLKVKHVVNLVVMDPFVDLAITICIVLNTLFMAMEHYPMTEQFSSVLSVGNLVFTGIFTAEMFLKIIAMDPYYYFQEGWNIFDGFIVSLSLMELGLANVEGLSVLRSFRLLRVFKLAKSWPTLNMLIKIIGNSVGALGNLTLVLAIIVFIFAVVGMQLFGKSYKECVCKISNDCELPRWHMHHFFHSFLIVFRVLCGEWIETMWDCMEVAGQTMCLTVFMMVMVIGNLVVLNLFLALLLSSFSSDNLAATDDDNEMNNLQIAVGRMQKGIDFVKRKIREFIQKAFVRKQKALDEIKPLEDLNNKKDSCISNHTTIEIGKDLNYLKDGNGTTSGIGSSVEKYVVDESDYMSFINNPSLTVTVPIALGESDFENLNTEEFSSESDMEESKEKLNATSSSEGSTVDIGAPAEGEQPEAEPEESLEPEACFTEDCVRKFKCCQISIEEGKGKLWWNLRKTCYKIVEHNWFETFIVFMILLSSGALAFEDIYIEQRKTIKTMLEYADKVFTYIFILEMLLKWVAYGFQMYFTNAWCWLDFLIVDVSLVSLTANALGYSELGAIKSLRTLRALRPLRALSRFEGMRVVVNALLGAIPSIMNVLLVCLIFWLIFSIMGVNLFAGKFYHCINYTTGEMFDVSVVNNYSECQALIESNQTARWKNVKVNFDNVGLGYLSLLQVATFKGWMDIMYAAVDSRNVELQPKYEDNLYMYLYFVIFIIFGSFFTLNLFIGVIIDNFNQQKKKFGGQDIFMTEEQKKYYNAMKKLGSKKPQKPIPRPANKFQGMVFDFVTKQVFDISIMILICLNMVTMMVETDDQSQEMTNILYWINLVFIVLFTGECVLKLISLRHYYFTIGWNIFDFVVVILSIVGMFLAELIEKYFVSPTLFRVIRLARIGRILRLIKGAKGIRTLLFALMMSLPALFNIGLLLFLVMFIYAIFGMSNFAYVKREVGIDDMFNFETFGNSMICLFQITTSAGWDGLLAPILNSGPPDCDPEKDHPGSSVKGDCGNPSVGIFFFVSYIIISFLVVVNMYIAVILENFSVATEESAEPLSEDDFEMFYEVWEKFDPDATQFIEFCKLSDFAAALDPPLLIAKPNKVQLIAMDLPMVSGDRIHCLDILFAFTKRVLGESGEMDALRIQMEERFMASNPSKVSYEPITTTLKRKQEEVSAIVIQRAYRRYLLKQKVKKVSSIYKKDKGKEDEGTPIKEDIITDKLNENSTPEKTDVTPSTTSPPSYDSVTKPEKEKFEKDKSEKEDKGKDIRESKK

[16] = Volume of distribution at steady state in dog at 1 mg/kg, iv; format: ADME, organism-based, Canis lupus familiaris; set-up: dose 1 mg/kg, route intravenous; settings: in vivo, read-out: Vdss; procedure, shortened: as §4
[17] = Displacement of [3H]desmethoxyverapamil from L-type calcium channel
[18] = Half life in dog at 1 mg/kg, iv; format: ADME, organism-based, Canis lupus familiaris; set-up: dose 1 mg/kg, route intravenous; settings: in vivo; procedure, shortened: as §4
[19] = system: Gerbillinae; experiment: Inhibition of [Sar9, Met(O2)11]SP-induced foot tapping in sc dosed gerbil
[20] = Clearance in rat at 0.3 mg/kg, iv; format: ADME, organism-based; set-up: dose 0.3 mg/kg, route intravenous; settings: in vivo; procedure, shortened: as §3
[21] = molecular target: Substance-P receptor (Cavia porcellus) (UniProt P30547); experiment: Activity at NK1 receptor in po dosed guinea pig ureter assessed as capsaicin-induced plasma protein leakage; format: organism-based
Substance-P receptor (Cavia porcellus), sequence (P30547 whole entry): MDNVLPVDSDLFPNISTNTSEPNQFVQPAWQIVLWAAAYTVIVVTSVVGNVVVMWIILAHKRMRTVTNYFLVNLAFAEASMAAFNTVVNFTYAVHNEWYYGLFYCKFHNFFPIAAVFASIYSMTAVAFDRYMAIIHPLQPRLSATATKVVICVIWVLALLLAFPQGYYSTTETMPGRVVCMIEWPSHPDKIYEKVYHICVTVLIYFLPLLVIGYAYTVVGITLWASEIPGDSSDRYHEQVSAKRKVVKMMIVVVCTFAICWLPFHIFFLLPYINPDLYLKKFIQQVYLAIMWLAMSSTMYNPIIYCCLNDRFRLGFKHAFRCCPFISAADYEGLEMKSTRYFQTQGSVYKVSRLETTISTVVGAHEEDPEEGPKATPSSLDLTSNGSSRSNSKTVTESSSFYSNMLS
Procedure, shortened: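 Guinea pigs were dosed orally. Capsaicin (30 µM) was given ip and caused plasma protein leakage in the ureter, taken as activation of peripheral NK1 receptors. Inhibition was measured across doses, and the ED50 was derived in mg/kg, po.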

[22] = substrate: COc1cc2c(cc1CN[C@H]1CCCN[C@H]1c1ccccc1)[C@](C)(C(F)(F)F)OCC2; experiment: Activity of CYP2D6 for N-dealkylation in human liver microsomes; format: ADME, Microsome
[23] = substrate: COc1cc2c(cc1CN[C@H]1CCCN[C@H]1c1ccccc1)[C@](C)(C(F)(F)F)OCC2; experiment: Activity of CYP2D6 for hydroxylation in human liver microsomes; format: ADME, Microsome
[24] = dose 1 mg/kg, route subcutaneous
[25] = dose 0.1 mg/kg, route subcutaneous

Molecule: COc1ccc(C(C)C)cc1CN[C@H]1C2CCN(CC2)[C@H]1C(c1ccccc1)c1ccccc1 [EZLOPITANT]
Ki [1]: 420 nM | inhibition at 5 µM [2]: 64.1% | Ratio [3]: 1.8 | ED90 [4]: 2.1 mg/kg

inhibition (INH) [6]: 41.8% | IC50 [8]: < 0.1 nM
Molecule: COc1cc2c(cc1CN[C@H]1CCCN[C@H]1c1ccccc1)C(C)(C(F)(F)F)OC2 (mixture of isomers; 14)
inhibition (INH) [5, 24]: 69% | inhibition (INH) [7, 25]: 15%

inhibition at 5 µM [2]: 66.4% | IC50 [8]: < 0.1 nM
Molecule: COc1cc2c(cc1CN[C@H]1CCCN[C@H]1c1ccccc1)C(C(F)(F)F)OC2 (mixture of isomers)
inhibition in vivo at 0.1 mg/kg [9]: 99% | % inhibition at 0.1 mg/kg ([7]; Gerbillinae, sc): 84%

Ki [1]: 660 nM | inhibition (INH) [6]: 73% | Ratio [3]: 2.1 | IC50 [8]: < 0.1 nM
Molecule: COc1cc2c(cc1CN[C@H]1CCCN[C@H]1c1ccccc1)C(C)(C(F)(F)F)OC2 (mixture of isomers; 15)
inhibition (INH) [5, 24]: 77% | ED100 [4]: 0.3 mg/kg | ED90 [4]: 0.05 mg/kg

inhibition (INH) [6]: 81% | IC50 [8]: 0.16 nM
Molecule: COc1cc2c(cc1CN[C@H]1CCCN[C@H]1c1ccccc1)C(C)(C(F)(F)F)OC2 (mixture of isomers; 16)
inhibition (INH) [5, 24]: 94% | inhibition (INH) [7, 25]: 87% | inhibition in vivo at 0.3 mg/kg [10]: 99%

Ki [1]: 520 nM | inhibition at 5 µM [2]: 75.9% | Ratio [3]: 10.6 | IC50 [8]: 0.4 nM
Molecule: COc1cc2c(cc1CN[C@H]1CCCN[C@H]1c1ccccc1)C(C(F)(F)F)CC2 (mixture of isomers; 11)
% inhibition at 1 mg/kg ([5]; Gerbillinae, sc): 88% | % inhibition at 0.1 mg/kg ([7]; Gerbillinae, sc): 79%

Ki [1]: 120 nM | Ratio [3]: 1.8 | IC50 [8]: < 0.1 nM
Molecule: COc1cc2c(cc1CN[C@H]1CCCN[C@H]1c1ccccc1)C(C)(C(F)(F)F)CCC2 (mixture of isomers; 21)
inhibition in vivo at 0.1 mg/kg [9]: 97% | inhibition (INH) [5, 24]: 91% | inhibition (INH) [7, 25]: 86%

Molecule: COc1cc2c(cc1CN[C@H]1CCCN[C@H]1c1ccccc1)[C@](C)(C(F)(F)F)OCC2.O
bioavailability [11]: 9.8%

Molecule: COc1cc2c(cc1CN[C@H]1CCCN[C@H]1c1ccccc1)[C@](C)(C(F)(F)F)OCC2 [listing 1 of 2 here]
half-life [12]: 8.8 h | Vd [13]: 7 L/kg | clearance [14]: 1.9 L/h/kg | IC50 [15]: 48 nM | Vd [16]: 11 L/kg | IC50 [17]: 164 nM | half-life [18]: 3.8 h | IC50 [8]: < 0.1 nM | Ki [8]: 0.2 nM | ED90 [4]: 0.07 mg/kg | ED50 [19]: 0.043 mg/kg | clearance [20]: 0.66 L/h/kg

Molecule: COc1cc2c(cc1CN[C@H]1CCCN[C@H]1c1ccccc1)[C@](C)(C(F)(F)F)OCC2 [listing 2 of 2 here]
ED50 [21]: 0.005 mg/kg

inhibition (INH) [6]: 42% | IC50 [8]: < 0.1 nM
Molecule: COc1cc2c(cc1CN[C@H]1CCCN[C@H]1c1ccccc1)C(C)(C(F)(F)F)CCC2 (mixture of isomers; 20)
inhibition (INH) [5, 24]: 65% | inhibition (INH) [7, 25]: 0%

Molecule: COc1ccc(OC(F)(F)F)cc1CN[C@H]1CCCN[C@H]1c1ccccc1
ED100 [4]: >=0.3 mg kg-1 | ED90 [4]: 0.09 mg/kg | ED50 [19]: 0.28 mg/kg

inhibition (INH) [6]: 90% | IC50 [8]: 0.34 nM
Molecule: COc1cc2c(cc1CN[C@H]1CCCN[C@H]1c1ccccc1)C(C)(C(F)(F)F)CCC2 (mixture of isomers; 22)
inhibition (INH) [5, 24]: 87% | inhibition (INH) [7, 25]: 26%

inhibition at 5 µM [2]: 62.6%
Molecule: COc1ccc(C(C)(OC)C(F)(F)F)cc1CN[C@H]1CCCN[C@H]1c1ccccc1 (mixture of isomers)
inhibition in vivo at 0.1 mg/kg [9]: 15% | inhibition in vivo at 1 mg/kg ([5]; Gerbillinae, sc, dose 1 mg/kg, route subcutaneous): 55% | inhibition in vivo at 0.1 mg/kg ([7]; Gerbillinae, sc, dose 0.1 mg/kg, route subcutaneous): 63% | ED50 [19]: 0.11 mg/kg

B1: Cytochrome P450 2D6 (Homo sapiens) (protein)
chain: MGLEALVPLAVIVAIFLLLVDLMHRRQRWAARYPPGPLPLPGLGNLLHVDFQNTPYCFDQLRRRFGDVFSLQLAWTPVVVLNGLAAVREALVTHGEDTADRPPVPITQILGFGPRSQGVFLARYGPAWREQRRFSVSTLRNLGLGKKSLEQWVTEEAACLCAAFANHSGRPFRPNGLLDKAVSNVIASLTCGRRFEYDDPRFLRLLDLAQEGLKEESGFLREVLNAVPVLLHIPALAGKVLRFQKAFLTQLDELLTEHRMTWDPAQPPRDLTEAFLAEMEKAKGNPESSFNDENLRIVVADLFSAGMVTTSTTLAWGLLLMILHPDVQRRVQQEIDDVIGQVRRPEMGDQAHMPYTTAVIHEVQRFGDIVPLGVTHMTSRDIEVQGFRIPKGTTLITNLSSVLKDEAVWEKPFRFHPEHFLDAQGHFVKPEAFLPFSAGRRACLGEPLARMELFLFFTSLLQHFSFSVPTGQPRPSHHGVFAFLVSPSPYELCAVPR
Km [22]: 2.3 µM | Km [23]: 16.6 µM
